From ChEMBL document CHEMBL4024748, “Development of Potent Type I Protein Arginine Methyltransferase (PRMT) Inhibitors of Leukemia Cell Proliferation” (J Med Chem, 2017)
pIC50: −log10 of the molar value. Calls of active or inactive are those of the source.

Experiments:
MV4-11 [1] = test: Cytotoxicity against human MV4-11 cells assessed as decrease in cell viability at 6.25 to 12.5 uM after 96 hrs by Cell-Titer Glo assay; type: functional, cell-based
Outline: (§1)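 Cells kept at 37°C, 5% CO2, exposed to compound or DMSO control for 96 h. Viability read by CellTiter-Glo luminescence after 2 min shaking to lyse and 10 min at room temperature. Triplicate wells, normalised to control cells. For long-term growth, log-phase seeding densities; cells counted and replated to the starting density with fresh compound on days 4 and 8.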

[2] = molecular target: Histone-lysine N-methyltransferase, H3 lysine-79 specific (Homo sapiens) (UniProt Q8TEK3); test: Inhibition of DOT1L (unknown origin) at 100 uM incubated for 15 mins followed by substrate addition measured after 60 mins by Alpha screen assay
Sequence of Histone-lysine N-methyltransferase, H3 lysine-79 specific (Homo sapiens) (Q8TEK3 whole entry, looked up): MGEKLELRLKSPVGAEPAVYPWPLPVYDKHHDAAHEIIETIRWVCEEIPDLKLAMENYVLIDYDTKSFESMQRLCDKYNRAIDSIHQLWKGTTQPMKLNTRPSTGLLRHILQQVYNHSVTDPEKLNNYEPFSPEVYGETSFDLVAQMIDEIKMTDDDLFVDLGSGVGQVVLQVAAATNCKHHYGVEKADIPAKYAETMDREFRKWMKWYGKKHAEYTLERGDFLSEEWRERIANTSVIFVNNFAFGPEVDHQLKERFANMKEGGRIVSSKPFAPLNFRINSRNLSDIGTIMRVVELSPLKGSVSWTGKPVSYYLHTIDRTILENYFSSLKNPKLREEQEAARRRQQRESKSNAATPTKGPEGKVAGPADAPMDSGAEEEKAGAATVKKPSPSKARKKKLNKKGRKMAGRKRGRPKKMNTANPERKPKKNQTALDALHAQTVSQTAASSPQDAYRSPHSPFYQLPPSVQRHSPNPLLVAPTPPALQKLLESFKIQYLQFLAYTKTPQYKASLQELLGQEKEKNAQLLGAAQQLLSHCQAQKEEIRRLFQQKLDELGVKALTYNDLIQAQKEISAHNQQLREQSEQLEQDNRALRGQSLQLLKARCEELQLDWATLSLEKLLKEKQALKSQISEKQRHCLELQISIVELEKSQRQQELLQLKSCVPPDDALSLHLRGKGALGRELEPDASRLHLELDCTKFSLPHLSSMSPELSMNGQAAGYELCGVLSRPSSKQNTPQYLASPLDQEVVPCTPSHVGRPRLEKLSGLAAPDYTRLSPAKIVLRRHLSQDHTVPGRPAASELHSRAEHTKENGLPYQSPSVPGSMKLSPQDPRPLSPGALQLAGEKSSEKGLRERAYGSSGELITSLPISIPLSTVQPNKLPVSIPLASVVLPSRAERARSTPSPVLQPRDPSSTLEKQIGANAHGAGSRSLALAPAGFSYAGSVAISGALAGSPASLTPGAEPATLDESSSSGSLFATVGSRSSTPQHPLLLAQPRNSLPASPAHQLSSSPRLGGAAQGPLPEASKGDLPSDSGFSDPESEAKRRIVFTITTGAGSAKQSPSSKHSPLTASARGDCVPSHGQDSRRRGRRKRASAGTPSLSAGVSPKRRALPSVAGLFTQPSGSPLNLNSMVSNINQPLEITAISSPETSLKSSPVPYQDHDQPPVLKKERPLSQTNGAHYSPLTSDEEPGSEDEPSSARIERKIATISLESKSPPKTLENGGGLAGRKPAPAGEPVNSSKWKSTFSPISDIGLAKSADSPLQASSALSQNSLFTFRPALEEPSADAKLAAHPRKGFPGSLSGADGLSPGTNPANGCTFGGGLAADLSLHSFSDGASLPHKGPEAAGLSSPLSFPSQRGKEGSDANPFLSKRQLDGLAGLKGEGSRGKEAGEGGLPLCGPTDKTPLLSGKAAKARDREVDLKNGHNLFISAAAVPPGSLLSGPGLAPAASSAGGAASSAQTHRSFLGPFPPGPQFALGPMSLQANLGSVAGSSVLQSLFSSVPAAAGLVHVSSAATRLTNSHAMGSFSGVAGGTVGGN
Outline: (§2)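 DOT1L by AlphaScreen. Enzyme and substrate in 1x assay buffer, compound at 1% DMSO final. Enzyme preincubated with compound 15 min at room temperature, substrate added, reaction 60 min at room temperature. Acceptor/donor bead mix added and incubated 60 min at room temperature under subdued light.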

[3] = molecular target: Protein arginine N-methyltransferase 1 (Homo sapiens) (UniProt Q99873); test: Inhibition of PRMT1 in human MV411 cells assessed as reduction in H4R3me2a levels after 48 hrs by Western blot analysis; type: cell-based
Sequence of Protein arginine N-methyltransferase 1 (Homo sapiens) (Q99873 whole entry, looked up): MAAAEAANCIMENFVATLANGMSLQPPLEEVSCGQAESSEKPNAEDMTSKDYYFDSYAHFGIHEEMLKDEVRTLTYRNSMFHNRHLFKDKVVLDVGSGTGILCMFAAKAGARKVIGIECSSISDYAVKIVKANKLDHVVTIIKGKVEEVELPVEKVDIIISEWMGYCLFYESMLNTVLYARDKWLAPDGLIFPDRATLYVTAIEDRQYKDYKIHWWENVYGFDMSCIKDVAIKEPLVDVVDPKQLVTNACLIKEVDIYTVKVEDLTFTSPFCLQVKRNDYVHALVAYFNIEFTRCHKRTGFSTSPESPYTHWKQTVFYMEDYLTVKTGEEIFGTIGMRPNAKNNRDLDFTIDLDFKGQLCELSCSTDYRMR
Outline: (§3)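 MV4-11 cells treated with compound for 48 h. ADMA, SDMA and H4R3me2a read by western blot. Blots blocked in 5% nonfat milk in PBST, primary antibodies overnight at 4°C, HRP anti-rabbit secondary at 1:10000 for 1 h.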

MV4-11 [4] = test: Induction of apoptosis in human MV4-11 cells after 96 hrs by annexin V-FITC/propidium iodide staining-based flow cytometric method; type: functional, cell-based
Outline: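 MV4-11 cells in 6-well plates with compound or DMSO control, harvested at 96 h. Stained with an Annexin V-FITC apoptosis detection kit and analysed by flow cytometry. Mean ± SD of three replicates.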

MV4-11 [5] = test: Upregulation of MNDA mRNA levels in human MV4-11 cells by qRT-PCR analysis; type: functional, cell-based
Outline: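 Treated MV4-11 cells analysed by SYBR Green qRT-PCR, with B2M as internal control. Fold change calculated by the ΔΔCt method. Samples run in triplicate and reported as mean ± SD.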

MV4-11 [6] = test: Antiproliferative activity against human MV4-11 cells assessed as decrease in cell viability measured at day 4 by Cell-Titer Glo assay; type: functional, cell-based; settings: MV4-11, 96 h; outline: as §1
KOPN-8 = test: Cytotoxicity against human KOPN8 cells assessed as decrease in cell viability after 96 hrs by Cell-Titer Glo assay; type: functional, cell-based; outline: as §1
RS4-11 = test: Cytotoxicity against human RS4:11 cells assessed as decrease in cell viability after 96 hrs by Cell-Titer Glo assay; type: functional, cell-based; outline: as §1
[7] = molecular target: Protein arginine N-methyltransferase 1 (Homo sapiens) (UniProt Q99873); test: Inhibition of PRMT1 in human MV411 cells assessed as reduction in ADMA levels after 48 hrs by Western blot analysis; type: cell-based; outline: as §3
[8] = molecular target: T1, DNMT3A2/3L complex (Homo sapiens) (UniProt Q9Y6K1+Q9UJW3); test: Inhibition of DNMT3A/3L (unknown origin) at 50 uM incubated for 15 mins followed by substrate addition measured after 60 mins by radioisotope assay; type: protein-complex assay
T1 sequence (Q9UJW3 whole entry, looked up): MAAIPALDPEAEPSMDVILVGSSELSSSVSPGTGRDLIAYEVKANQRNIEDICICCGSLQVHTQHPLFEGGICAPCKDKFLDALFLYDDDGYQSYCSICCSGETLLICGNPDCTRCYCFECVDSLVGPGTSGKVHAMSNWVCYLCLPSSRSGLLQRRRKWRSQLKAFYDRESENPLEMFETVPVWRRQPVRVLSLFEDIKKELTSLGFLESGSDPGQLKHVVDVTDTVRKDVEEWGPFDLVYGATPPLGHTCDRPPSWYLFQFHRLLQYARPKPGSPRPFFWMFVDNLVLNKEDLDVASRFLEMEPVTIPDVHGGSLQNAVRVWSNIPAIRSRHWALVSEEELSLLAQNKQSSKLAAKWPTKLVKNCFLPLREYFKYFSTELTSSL
T1 sequence (Q9Y6K1 whole entry, looked up): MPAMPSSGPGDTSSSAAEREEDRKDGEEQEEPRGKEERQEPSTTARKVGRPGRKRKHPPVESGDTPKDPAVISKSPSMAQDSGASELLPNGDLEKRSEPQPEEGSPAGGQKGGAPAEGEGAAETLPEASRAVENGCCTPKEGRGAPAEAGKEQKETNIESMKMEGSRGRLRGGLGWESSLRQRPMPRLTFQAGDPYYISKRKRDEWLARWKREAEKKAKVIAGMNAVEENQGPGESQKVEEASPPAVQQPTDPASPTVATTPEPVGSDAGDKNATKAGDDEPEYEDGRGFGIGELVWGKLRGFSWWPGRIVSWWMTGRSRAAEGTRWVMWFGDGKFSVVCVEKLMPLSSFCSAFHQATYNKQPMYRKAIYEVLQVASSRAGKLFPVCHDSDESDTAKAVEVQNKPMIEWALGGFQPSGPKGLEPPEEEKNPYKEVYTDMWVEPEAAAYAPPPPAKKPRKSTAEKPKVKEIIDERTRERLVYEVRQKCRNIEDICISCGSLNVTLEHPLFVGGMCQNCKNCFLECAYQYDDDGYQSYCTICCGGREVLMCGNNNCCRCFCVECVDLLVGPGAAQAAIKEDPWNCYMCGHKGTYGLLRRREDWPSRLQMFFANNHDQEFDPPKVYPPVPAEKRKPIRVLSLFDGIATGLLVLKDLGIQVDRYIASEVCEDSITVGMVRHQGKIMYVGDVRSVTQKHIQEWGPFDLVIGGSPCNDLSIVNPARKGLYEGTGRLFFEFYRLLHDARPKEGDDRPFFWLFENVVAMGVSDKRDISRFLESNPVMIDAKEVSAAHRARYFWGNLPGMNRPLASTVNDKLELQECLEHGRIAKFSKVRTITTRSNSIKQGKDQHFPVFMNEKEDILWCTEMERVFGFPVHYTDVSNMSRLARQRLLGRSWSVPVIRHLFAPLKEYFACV

[9] = molecular target: Histone-lysine N-methyltransferase PRDM9 (Homo sapiens) (UniProt Q9NQV7); test: Inhibition of PRDM9 (unknown origin) at 100 uM incubated for 15 mins followed by substrate addition measured after 60 mins by AlphaLisa method
Sequence of Histone-lysine N-methyltransferase PRDM9 (Homo sapiens) (Q9NQV7 whole entry): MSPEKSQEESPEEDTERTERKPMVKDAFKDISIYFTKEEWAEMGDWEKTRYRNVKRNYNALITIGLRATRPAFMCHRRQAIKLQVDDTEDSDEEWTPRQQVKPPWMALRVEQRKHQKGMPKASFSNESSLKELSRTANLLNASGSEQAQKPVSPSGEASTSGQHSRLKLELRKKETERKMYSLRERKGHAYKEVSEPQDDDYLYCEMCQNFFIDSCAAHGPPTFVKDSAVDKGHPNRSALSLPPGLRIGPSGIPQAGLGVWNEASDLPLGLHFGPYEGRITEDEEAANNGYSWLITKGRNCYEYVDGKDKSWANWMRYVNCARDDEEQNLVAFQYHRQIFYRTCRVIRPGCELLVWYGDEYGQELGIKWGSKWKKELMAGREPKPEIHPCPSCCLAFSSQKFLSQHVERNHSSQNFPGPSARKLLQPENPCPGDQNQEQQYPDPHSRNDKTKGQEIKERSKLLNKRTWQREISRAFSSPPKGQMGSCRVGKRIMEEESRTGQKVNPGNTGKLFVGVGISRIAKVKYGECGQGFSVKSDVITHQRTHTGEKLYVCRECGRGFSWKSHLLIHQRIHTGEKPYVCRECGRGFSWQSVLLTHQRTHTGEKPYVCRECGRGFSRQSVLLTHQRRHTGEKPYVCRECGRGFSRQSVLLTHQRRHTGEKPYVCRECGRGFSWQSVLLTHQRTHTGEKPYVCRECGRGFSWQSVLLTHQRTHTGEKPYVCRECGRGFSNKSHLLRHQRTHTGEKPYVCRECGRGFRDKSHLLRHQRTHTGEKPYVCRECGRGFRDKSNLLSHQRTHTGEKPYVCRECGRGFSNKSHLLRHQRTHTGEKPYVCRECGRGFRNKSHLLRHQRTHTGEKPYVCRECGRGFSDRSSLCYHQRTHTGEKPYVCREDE
Outline: (§4)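 AlphaLISA. Enzyme and substrate in 1x assay buffer, compound at 1% DMSO final. Enzyme preincubated with compound 15 min at room temperature, then substrate added. Reaction 60 min at room temperature, then bead mix added and incubated 60 min under subdued light before signal read.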

[10] = molecular target: Protein arginine N-methyltransferase 1 (Homo sapiens) (UniProt Q99873); test: Inhibition of PRMT1 in human MV411 cells assessed as increase in SDMA levels after 48 hrs by Western blot analysis; type: cell-based; outline: as §3
[11] = molecular target: Histone-lysine N-methyltransferase, H3 lysine-79 specific (Homo sapiens) (UniProt Q8TEK3); test: Inhibition of DOT1L (unknown origin) at 50 uM incubated for 15 mins followed by substrate addition measured after 60 mins by Alpha screen assay; outline: as §2
[12] = molecular target: Histone-arginine methyltransferase CARM1 (Homo sapiens, UniProt Q86X55); test: Inhibition of PRMT4 (unknown origin) incubated for 15 mins followed by substrate addition measured after 60 mins by AlphaLisa method
Outline: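 Enzyme preincubated with compound for 15 min at room temperature in 1x assay buffer (final DMSO 1%), then substrate added. The reaction ran for 60 min at room temperature. AlphaLISA bead mix was then added and incubated for 60 min at room temperature in subdued light. The luminescent signal was read and IC50 derived by curve fitting.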

[13] = molecular target: Protein arginine N-methyltransferase 1 (Rattus norvegicus) (UniProt Q63009); test: Non-competitive inhibition of rat His-tagged PRMT1 (11 to 353 residues) expressed in Escherichia coli BL21(DE3) in presence of varying concentrations of biotinylated H4 peptide (1 to 21 residues) substrate and fixed [3H]SAM concentration
Sequence of Protein arginine N-methyltransferase 1 (Rattus norvegicus) (Q63009 whole entry, looked up, the tested form may be a part): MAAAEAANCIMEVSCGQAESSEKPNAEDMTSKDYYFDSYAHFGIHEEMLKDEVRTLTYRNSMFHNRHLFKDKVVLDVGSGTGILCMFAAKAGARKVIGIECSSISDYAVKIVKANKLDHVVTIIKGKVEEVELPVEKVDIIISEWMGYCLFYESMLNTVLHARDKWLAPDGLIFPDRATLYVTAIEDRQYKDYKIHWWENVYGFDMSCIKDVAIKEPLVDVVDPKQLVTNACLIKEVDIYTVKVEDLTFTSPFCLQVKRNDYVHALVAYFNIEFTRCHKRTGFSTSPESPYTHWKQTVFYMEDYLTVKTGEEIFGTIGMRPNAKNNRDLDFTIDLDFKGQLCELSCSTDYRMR
Outline: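 Kinetic mode-of-action study using the radiolabel method with His6-rPRMT1(11–353). IC50 measured at varied peptide substrate or varied SAM concentrations, with the other component fixed. 15 min enzyme–compound preincubation, then 60 min reaction at RT with [3H]-SAM, Flashplate capture and Microbeta counting.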

[14] = molecular target: T1, DNMT3A2/3L complex (Homo sapiens); test: Inhibition of DNMT3A/3L (unknown origin) at 100 uM incubated for 15 mins followed by substrate addition measured after 60 mins by radioisotope assay; type: protein-complex assay
[15] = molecular target: N-lysine methyltransferase SMYD2 (Homo sapiens) (UniProt Q9NRG4); test: Inhibition of SMYD2 (unknown origin) at 100 uM incubated for 15 mins followed by substrate addition measured after 240 mins by AlphaLisa method
Sequence of N-lysine methyltransferase SMYD2 (Homo sapiens) (Q9NRG4 whole entry): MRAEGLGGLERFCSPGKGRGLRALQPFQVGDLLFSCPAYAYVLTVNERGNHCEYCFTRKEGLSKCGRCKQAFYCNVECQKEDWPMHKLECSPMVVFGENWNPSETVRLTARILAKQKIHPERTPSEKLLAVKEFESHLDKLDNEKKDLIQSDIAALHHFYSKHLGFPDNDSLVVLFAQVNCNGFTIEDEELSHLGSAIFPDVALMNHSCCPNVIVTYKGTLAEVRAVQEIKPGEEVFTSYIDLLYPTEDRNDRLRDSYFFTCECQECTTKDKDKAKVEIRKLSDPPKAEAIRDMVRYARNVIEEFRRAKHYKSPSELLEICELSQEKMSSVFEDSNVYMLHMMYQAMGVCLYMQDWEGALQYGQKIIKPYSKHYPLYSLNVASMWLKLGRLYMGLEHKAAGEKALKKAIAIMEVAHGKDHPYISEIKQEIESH
Outline: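 SMYD2 AlphaLISA at 50 and 100 µM compound, 1% DMSO final. Enzyme preincubated 15 min at RT, then substrate added and reacted 240 min at RT. Bead mix added and incubated 60 min at RT in subdued light before reading.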

KMS-11 = test: Cytotoxicity against human KMS11 cells assessed as decrease in cell viability after 96 hrs by Cell-Titer Glo assay; type: functional, cell-based; outline: as §1
[16] = molecular target: Histone-lysine N-methyltransferase EZH2 (Homo sapiens) (UniProt Q15910); test: Inhibition of EZH2 (unknown origin) at 100 uM incubated for 15 mins followed by substrate addition measured after 60 mins by radioisotope assay
MRC5 = test: Cytotoxicity against human MRC5 cells assessed as decrease in cell viability at 6.25 to 25 uM after 96 hrs by Cell-Titer Glo assay; type: cell-based; settings: mrc5, 96 h
Outline: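 Normal HUV-EC-C, MRC-5 and RCTEC cells at 37°C, 5% CO2, given compound or DMSO control for 96 h. Viability by CellTiter-Glo luminescence after 2 min shaking and 10 min at room temperature. Triplicate wells, normalised to control cells.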

MV4-11 [17] = test: Antiproliferative activity against human MV4-11 cells assessed as decrease in cell viability measured at day 8 by Cell-Titer Glo assay; type: functional, cell-based; settings: MV4-11, 192 h; outline: as §1
[18] = molecular target: Histone-lysine N-methyltransferase PRDM9 (Homo sapiens) (UniProt Q9NQV7); test: Inhibition of PRDM9 (unknown origin) at 50 uM incubated for 15 mins followed by substrate addition measured after 60 mins by AlphaLisa method; outline: as §4

CN(CCN)Cc1ccccc1Sc1ccccc1Cl
active: Activity (MV4-11 [1]) | inhibition [2] | inhibition [3] Dose-dependent effect | Activity (MV4-11 [4]) Dose-dependent effect | Activity (MV4-11 [5]) | Activity (KOPN-8) Dose-dependent effect | Activity (RS4-11) Dose-dependent effect | inhibition [7] Dose-dependent effect | inhibition [8] | inhibition [9] | inhibition [10] Dose-dependent effect | inhibition [11] | inhibition [13] | inhibition [14] | inhibition [15] | Activity (KMS-11) Dose-dependent effect | inhibition [16] | inhibition [18]
5.34: pIC50 (MV4-11 [6])
7.20: pIC50 [12]
Non-Toxic: Activity (MRC5)
5.49: pIC50 (MV4-11 [17])
